Compound activity deposited in PubChem BioAssay by several laboratories.
ROMK primary – ROMK potassium channel modulators, primary screen, cell-based, thallium flux, MLSMR library. B-score at 10 µM. Tet-inducible ROMK, thallium flux fluorescence; actives lie on both sides. 130,000 compounds, 2% hits. ATP-sensitive inward rectifier potassium channel 1 (Homo sapiens), P48048;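 active means signal ratio slope over the read window, or its plate-corrected B-score, at least 3 SD from the plate mean, either direction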;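 further: B-score of the F/F0 ratio slope over 7 to 12 s after thallium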
Target sequence (P48048 whole entry, looked up): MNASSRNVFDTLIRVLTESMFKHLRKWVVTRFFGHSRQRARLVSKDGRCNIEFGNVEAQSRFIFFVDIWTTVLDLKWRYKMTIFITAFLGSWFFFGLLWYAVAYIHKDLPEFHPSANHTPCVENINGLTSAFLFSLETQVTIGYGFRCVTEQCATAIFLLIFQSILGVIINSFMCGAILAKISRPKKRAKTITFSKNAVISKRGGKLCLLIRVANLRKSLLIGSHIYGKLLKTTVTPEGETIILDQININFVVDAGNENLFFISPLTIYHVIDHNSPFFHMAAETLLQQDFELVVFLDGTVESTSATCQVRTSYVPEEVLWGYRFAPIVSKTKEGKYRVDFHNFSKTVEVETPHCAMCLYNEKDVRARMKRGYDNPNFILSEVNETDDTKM
Biofilm kill mix – clotrimazole potentiators killing C. albicans biofilm, primary screen, 4-compound mixtures; inhibition, % at 7.6 µM; C. albicans biofilm persisters + clotrimazole, fluorescence viability; primary screen in compound mixtures of four per well; 120,000 compounds, 0.02% hits;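 active means inhibition above 30.3% in the primary screen of four-compound pools, then above 30% when the compound was retested; inconclusive means passed the primary limit but could not be retested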;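 further: compounds exposed to preformed 24 h biofilms for 48 h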
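Test system: C. albicans biofilms. Buffer or medium: RPMI/MOPS medium, pH 7.0. Timing: 48 h compound exposure at 37 °C. Technique: Alamar Blue fluorescence. Evaluation: percent inhibition of biofilm viability.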
ROMK hit retest – ROMK channel modulator hit retest, confirmation, cell-based, thallium flux, duplicate, resupplied hits | shares compounds with ROMK primary | fluorescence ratio; stronger effect = lower value | normalized thallium flux (F/F0 slope) at 10 µM | 3,000 compounds, 54% hits | AID 1917, 2009;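 active means Flux at 10 µM at least 3 SD below or above vehicle control mean in one or both replicates; inconclusive means no clear call, values can overlap the other calls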
A number is an active result; n = inactive; u = inconclusive; x = no result shown. The entries come from a sample that favours hits as a whole.

SMILES | ROMK primary | Biofilm kill mix | ROMK hit retest
N#CCCn1cc(C(=O)NCc2ccccc2)c(-c2ccc3c(c2)OCCO3)n1 | n | n | x
O=C1NC(=O)N(Cc2ccc(F)cc2)C(=O)/C1=C\c1ccc(N2CCCC2)cc1 | x | n | x
CCOC(=O)c1nc2ccccc2c(=O)n1-c1ccc(C)cc1 | n | x | x
COc1ccc(CCNCc2ccc(F)cc2)cc1OC | n | x | x
Cn1cccc1/C=C1/C(=O)NC(=O)N(C(C)(C)C)C1=O | 4.2 | n | n
O=C1NC(=O)N(c2ccc3c(c2)OCO3)C(=O)/C1=C\c1ccc(-c2ccccc2C(=O)O)o1 | x | n | x
Cc1cccn2c(=O)c3cc(C(=O)N4CCC5(CC4)OCCO5)n(C)c3nc12 | 5.3 | x | n
COCCn1c(-c2ccccc2)cc(C(=O)O)c1C | n | x | x
O=C1NC(=O)N(c2ccc3c(c2)OCO3)C(=O)/C1=C/c1ccc(N2CCCCC2)o1 | -3.6 | x | x
CCN(CC)c1ccc(N=Cc2c(O)n(-c3ccccc3)c(=O)[nH]c2=O)cc1 | n | n | x
O=C(c1cccn2c(=O)c3cc(Br)ccc3nc12)N1CCC2(CC1)OCCO2 | n | x | x
Cc1ccc(OCC(=O)N2CCN(Cc3ccc([N+](=O)[O-])cc3)CC2)cc1 | x | n | x
C1=C(c2c[nH]c3ccccc23)CCN(Cc2ccccc2)C1 | -3.7 | n | 0.05
COc1ccc(OCC(=O)Nc2ccc(Cl)cc2C(=O)c2ccccc2)cc1 | n | x | x
c1ccc2nc(OCCN3CC3)ccc2c1 | n | n | x
NP(=O)(Oc1ccccc1Cl)Oc1ccccc1Cl | -3.1 | n | 0.064
CCOC(=O)C(NC(=O)CCl)(Nc1ccc(C(O)(C(=O)OCC)C(F)(F)F)cc1)C(F)(F)F (stereo not drawn) | n | n | x
COc1ccc(CCNCc2ccc(SC)cc2)cc1 | x | x | 0.062
CCCC1(CCC)C(=O)NC(=NCc2ccccc2)NC1=O | n | x | x
CC(=O)OC(C)(C)/C=C/C(=O)[C@](C)(O)[C@H]1[C@H](O)C[C@@]2(C)[C@@H]3CC=C4[C@H](C[C@H](O)C(=O)C4(C)C)[C@]3(C)C(=O)C[C@]12C | 4.7 | n | x
CCN(CC)c1ccc(N=Cc2c(O)n(-c3ccccc3C)c(=O)[nH]c2=O)cc1 | n | x | x
CC(C)N1CCN(c2ccc(O)cc2)CC1 | x | n | x
CN1CN(c2cccc([N+](=O)[O-])c2)CN=C1N[N+](=O)[O-] | n | n | x
Cc1cc(C(=O)C[N+]23CCN(CC2)CC3)c(C)n1-c1ccc(Br)cc1 | n | n | x
CCOC(=O)C1=C(N)OC2=C(C(=O)CCC2)C12C(=O)N1c3c(ccc(C)c32)C(C)=CC1(C)C (stereo not drawn) | -5.9 | x | 0.059
SMILES | ROMK primary | Biofilm kill mix | ROMK hit retest
CCN(CC)c1ccc(N=Cc2c(O)n(Cc3ccccc3)c(=O)[nH]c2=O)cc1 | -8.3 | n | 0.049
O=c1c2ccccc2[nH]c(=S)n1-c1ccc2c(c1)OCO2 | n | x | x
CCN(CC)c1ccc(C=C2C(=O)N(C)C(=S)N(C)C2=O)o1 | n | n | x
COC(=O)C1=Nc2ccccc2/C1=C\c1c(O)n(-c2ccc(Br)cc2)c(=O)[nH]c1=O | n | n | x
COc1ccc(C(=O)C2CCCN(Cc3cnc(C)s3)C2)c(OC)c1 (stereo not drawn) | n | n | x
CCCCCCCSc1cc(OC)c(CCNC)cc1OC | n | x | x
CCCN1CC(C)C(OC(C)=O)(c2ccccc2)CC1C (stereo not drawn) | x | n | x
CCCCCSc1cc(OC)c(CCNC)cc1OC | -3.6 | x | x
CCCCOc1nc2ccccc2c(=O)n1-c1ccccc1 | n | n | x
O=c1[nH]c(=O)n(Cc2ccccc2Cl)c(O)c1/C=C1/C=CC=N1 | 2.6 | n | u
CCOc1ccccc1-n1c(O)c(C=Nc2ccc(N(CC)CC)cc2)c(=O)[nH]c1=O | 2.7 | x | n
O=C1NC(=O)N(c2ccc(Cl)cc2)C(=O)/C1=C/c1coc2ccc(O)cc2c1=O | -8 | n | x
COC1CC(OC2CCC3(C)C(CCC4C3CCC3(C)C(C5=CC(=O)OC5)C(OC(C)=O)CC43O)C2)OC(C)C1OC1OC(COC2OC(CO)C(O)C(O)C2O)C(O)C(O)C1O (stereo not drawn) | x | n | u
COc1cc(CNCCc2ccc3c(c2)OCO3)cc(OC)c1OC | n | n | x
Clc1cccc(C2NCc3ccccc3-n3cccc32)c1 (stereo not drawn) | x | n | x
O=C1/C(=C\c2cc3c(cc2Br)OCO3)N2CCC1CC2 | n | n | x
COc1ccc(OCC(=O)N2CCN(Cc3ccc(SC)cc3)CC2)cc1 | n | n | x
COc1ccc(N2CC2c2ccncc2)cc1 (stereo not drawn) | n | n | x
CN(C)c1ccc(CN2CC=C(c3ccc(F)cc3)CC2)cc1 | n | x | x
CS(=O)(=O)N1CCN(C(=N)N[N+](=O)[O-])CC1 | -2.6 | n | n
COc1ccc(OCC(=O)N2CCN(C(C)C)CC2)cc1 | n | n | x
Cn1cccc1/C=C1\C(=O)NC(=O)N(Cc2ccccc2Cl)C1=O | n | u | x
CCCCCCOc1ccc(CN2CCN(CC)CC2)cc1 | -3.9 | x | 0.06
Cc1ccsc1C(=O)C1CCCN(Cc2cnc(N3CCCC3)s2)C1 (stereo not drawn) | n | n | x
O=C(c1ccc(Cl)cc1)C1CCCN(Cc2ccc3nonc3c2)C1 (stereo not drawn) | n | n | x
SMILES | ROMK primary | Biofilm kill mix | ROMK hit retest
O=C1NC(=O)N(c2ccccc2)C(=O)/C1=C/c1coc2ccc(O)cc2c1=O | x | n | x
CCC(=NCCOc1ccc(Cl)cc1)c1c(O)n(C)c(=O)n(C)c1=O | -3.1 | x | 0.066
CN1C(=O)C(=Cc2ccc(N3CCCCC3)o2)C(=O)N(C)C1=S | -4.9 | x | x
CCCCC1(CCCC)C(=O)NC(=Nc2cccc(C)c2)NC1=O | x | x | 0.052
CC12CC[C@H]3[C@@H](CCC4(O)C[C@H](O)CCC34/C=N/NC(=O)c3ccccc3O)C1(O)CCC2C1=CC(=O)OC1 (stereo partly drawn) | n | n | x
NP(=O)(OCC(F)(F)F)Oc1cccc2ccccc12 (stereo not drawn) | n | n | x
CCC(=NCCN1CCCCC1)c1c(O)n(C)c(=O)n(C)c1=O | n | x | x
Cc1nn(Cc2ccccc2Cl)c(C)c1C(=O)OCC(=O)NC1CCCC(C)C1C (stereo not drawn) | x | n | x
CCCCCCC(=O)c1c(O)n(-c2ccc(OC)cc2)c(=O)[nH]c1=O (tested in a mixture with another compound) | x | n | x
O=C(N/N=C/c1c(O)n(CCc2ccccc2)c(=O)[nH]c1=O)c1ccccc1O | n | n | x
CN1CCN(Cc2cc(C(C)(C)C)c(O)c(C(C)(C)C)c2)CC1 | n | x | x
CCOc1ccc(-n2c(O)c(N=Nc3c(C)n(C)n(-c4ccccc4)c3=O)c(=O)[nH]c2=O)cc1 | x | n | x
Cc1ccc(OCC(=O)N2CCN(CC3CC4C=CC3C4)CC2)cc1 (stereo not drawn) | -2.1 | x | 0.067
CC1CC(OC(=O)c2ccccc2)(c2ccccc2)C(C)CN1C (stereo not drawn) | x | n | n
CC(C)(C)c1cc([N+](=O)[O-])cc(C(C)(C)C)c1O | x | n | n
CCN(CC)C(=O)c1ccc(NC(=O)c2cccc(F)c2)cc1 | n | x | x
C=CCn1c(O)c(/C=C2/C=CC=N2)c(=O)[nH]c1=O | x | n | x
C=CCN1C(=O)NC(=O)/C(=C/c2cc3c4c(c2)CCCN4CCC3)C1=O | -4.3 | n | 0.056
CCOC(=O)c1nc2ccccc2c(=O)n1-c1cccc(C)c1 | 1.1 | x | x
